Key:
Rattus norvegicus [1] = test: Directly measured thickness(um) using micro Computed Tomography(CT) after a dose of 300 ug/kg in Vertebral Bone; assay type: functional
Procedure, shortened: (§1)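 Micro-CT of the fifth lumbar vertebra, measuring cancellous bone volume and architecture. Rats were 6 months old, OVX 60 days before treatment, then dosed daily for 60 days. Test-agent doses were 10–3000 µg/kg, given as a once-daily subcutaneous injection; 6 mg/kg/day was given to the positive-control group. Groups were compared with vehicle by ANOVA plus LSD test.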

Rattus norvegicus [2] = test: Marrow area (mm) measured Histomorphometrically after a dose of 3000 ug/kg in tibial diaphysis; assay type: functional
Procedure, shortened: (§2)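 Six-month-old rats, bilaterally ovariectomized, 6-8 per group, on natural chow. After 60 days they received once-daily subcutaneous dosing for 60 days at 0.01–3.0 mg/kg. Vehicle was acetate-buffered saline with methylcellulose and polyoxyethylenesorbitan monooleate. Labels were xylenol orange 90 mg/kg before treatment and calcein 10 mg/kg 14 and 4 days before sacrifice. Tibial histomorphometry was read under fluorescent light, with ANOVA/LSD versus vehicle.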

Rattus norvegicus [3] = test: Derived trabecular thickness (um) measured using micro Computed Tomography(CT) after a dose of 300 ug/kg in Vertebral Bone; assay type: functional, Trabecula; procedure, shortened: as §1
Rattus norvegicus [4] = test: Marrow area (mm) measured Histomorphometrically after a dose of 1000 ug/kg in tibial diaphysis; assay type: functional; procedure, shortened: as §2
Rattus norvegicus [5] = test: Periosteal mineralizing surface (%) measured Histomorphometrically after a dose of 30 ug/kg in tibial diaphysis; assay type: functional
Procedure, shortened: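 Rats on natural chow (1.46% Ca) were bilaterally ovariectomized at 6 months and left untreated for 60 days. They then received once-daily subcutaneous doses for 60 days, with vehicle of acetate-buffered saline, methylcellulose and polysorbate. Xylenol orange (90 mg/kg) was given before treatment and calcein (10 mg/kg) 14 and 4 days before sacrifice. Tibiae were analysed by fluorescent histomorphometry, 6-8 rats/group, ANOVA/LSD vs vehicle.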

Rattus norvegicus [6] = test: Bone formation rate/bone volume (%/year) bone measured histomorphometrically after a dose of 3000 ug/kg in proximal tibial metaphysis; assay type: functional; conditions: at 3000 µg/kg
Rattus norvegicus [7] = test: Derived trabecular no (mm-1)measured using micro Computed Tomography(CT) after a dose of 1000 ug/kg in Vertebral Bone; assay type: functional, Trabecula; procedure, shortened: as §1
Rattus norvegicus [8] = test: connectivity density (mm-3) using micro Computed Tomography(CT) after a does of 30 ug/kg in Vertebral Bone; assay type: functional
Procedure, shortened: (§3)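 Rats were ovariectomized at 6 months of age and, after 60 days, dosed subcutaneously once daily for 60 days, with vehicle of acetate-buffered saline, methylcellulose and polysorbate. At necropsy the fifth lumbar vertebra was scanned by micro-CT to obtain cancellous architecture. Groups were 6-8 rats; results were compared to vehicle by ANOVA with least significant difference test.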

Rattus norvegicus [9] = test: Derived trabecular no […]measured using micro Computed Tomography(CT) after a dose of 10 ug/kg in Vertebral Bone; assay type: functional, Trabecula; procedure, shortened: as §1
Rattus norvegicus [10] = test: Endosteal mineralizing surface Histomorphometrically after a dose of 100 ug/kg in tibial diaphysis; assay type: functional; procedure, shortened: as §2
Rattus norvegicus [11] = test: Marrow area (mm) measured Histomorphometrically after a dose of 30 ug/kg in tibial diaphysis; assay type: functional; procedure, shortened: as §2
Rattus norvegicus [12] = test: Mineral apposition rate ([…])bone measured Histomorphometrically after a dose of 100 ug/kg in tibial diaphysis; assay type: functional; procedure, shortened: as §2
[13] = target: Prostaglandin E2 receptor EP2 subtype (Homo sapiens, UniProt P43116); test: In vitro binding at EP2 human prostaglandin receptor
Chain of Prostaglandin E2 receptor EP2 subtype (P43116 whole entry): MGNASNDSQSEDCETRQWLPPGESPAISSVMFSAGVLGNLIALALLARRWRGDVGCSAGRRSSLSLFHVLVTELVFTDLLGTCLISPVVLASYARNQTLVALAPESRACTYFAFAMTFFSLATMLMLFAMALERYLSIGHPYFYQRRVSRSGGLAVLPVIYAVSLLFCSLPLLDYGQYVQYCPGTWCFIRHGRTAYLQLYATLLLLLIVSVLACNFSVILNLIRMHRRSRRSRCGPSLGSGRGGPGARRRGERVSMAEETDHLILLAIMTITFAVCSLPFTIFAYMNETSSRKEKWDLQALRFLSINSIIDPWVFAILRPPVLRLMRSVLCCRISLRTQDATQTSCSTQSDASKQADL
Procedure, shortened: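 Receptors stably expressed in CHO cells, collected 4-5 days after seeding. Membranes made by lysis (Tris, EDTA, protease inhibitors) and 100000g pellet, then resuspended at 1 mg protein/mL in TME. Radioligands at 5 nM: [3H]PGE2 for EP2/EP3/EP4, [3H]Iloprost for IP, [3H]SQ-29548 for TP. Competition binding with filtration and counting.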

[14] = target: T1, Prostaglandin D2 receptor (Homo sapiens, UniProt Q13258); test: In vitro binding at DP human prostaglandin receptor using [3H]- PGD-2 as radioligand
T1 sequence (Q13258 whole entry): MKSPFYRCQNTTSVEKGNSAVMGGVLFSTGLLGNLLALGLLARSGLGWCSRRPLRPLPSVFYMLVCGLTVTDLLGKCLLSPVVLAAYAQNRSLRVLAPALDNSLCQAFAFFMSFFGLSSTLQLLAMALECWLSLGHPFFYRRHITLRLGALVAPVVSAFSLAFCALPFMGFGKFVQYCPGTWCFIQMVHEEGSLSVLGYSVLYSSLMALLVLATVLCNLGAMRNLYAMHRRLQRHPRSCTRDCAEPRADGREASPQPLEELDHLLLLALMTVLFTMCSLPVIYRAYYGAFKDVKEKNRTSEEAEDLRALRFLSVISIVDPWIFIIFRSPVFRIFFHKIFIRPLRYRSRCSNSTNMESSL
Procedure, shortened: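 hDP stably expressed in HEK-293 cells, collected 4-5 days after seeding. Membranes made by lysis and 100000g spin, then taken up at 1 mg protein/mL in TME buffer at pH 7.4. Competition binding used 5 nM [3H]PGD2, read by filtration and scintillation counting.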

Rattus norvegicus [15] = test: Directly measured thickness(um) using micro Computed Tomography(CT) after a dose of 100 ug/kg in Vertebral Bone; assay type: functional; procedure, shortened: as §1
Rattus norvegicus [16] = test: Mineralizing surface/bone surface(%) measured Histomorphometrically after a dose of 10 ug/kg in proximal tibial metaphysis; assay type: functional
Procedure, shortened: (§4)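 Ovariectomized six-month-old rats, 6-8 per group, were dosed subcutaneously once daily at 0.01–3.0 mg/kg for 60 days, starting 60 days after surgery. Vehicle was acetate-buffered saline, methylcellulose and polyoxyethylenesorbitan monooleate. Labels were xylenol orange 90 mg/kg pretreatment and calcein 10 mg/kg at 14 and 4 days before necropsy. Histomorphometry covered the proximal tibial metaphysis, 1–4 mm distal to the growth plate–metaphyseal junction. ANOVA/LSD versus vehicle.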

Rattus norvegicus [17] = test: Mineralizing surface/bone surface(%) measured Histomorphometrically after a dose of 1000 ug/kg in proximal tibial metaphysis; assay type: functional; procedure, shortened: as §4
Rattus norvegicus [18] = test: connectivity density (mm-3) using micro Computed Tomography(CT) after a does of 3000 ug/kg in Vertebral Bone; assay type: functional; procedure, shortened: as §3
Rattus norvegicus [19] = test: Endosteal eroded surface(%) measured Histomorphometrically after a dose of 30 ug/kg in tibial diaphysis; assay type: functional
Procedure, shortened: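 Tibial histomorphometry in 6-month-old rats, OVX 60 days before treatment, then daily injection for 60 days. Vehicle was acetate-buffered saline with methylcellulose and polyoxyethylenesorbitan monooleate. Rats received xylenol orange 90 mg/kg before treatment and calcein 10 mg/kg at 14 and 4 days pre-sacrifice. Rats were killed by cardiac puncture under ketamine/xylazine. Groups were compared with vehicle by ANOVA plus LSD test.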

Rattus norvegicus [20] = test: Trabecular thickness […] measured Histomorphometrically after a dose of 300 ug/kg in proximal tibial metaphysis; assay type: functional, Trabecula
Procedure, shortened: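 Six-month-old rats were ovariectomized, and 60 days later daily subcutaneous dosing began for 60 days, with vehicle of acetate-buffered saline, methylcellulose and polysorbate. Xylenol orange (90 mg/kg) labelled bone pre-treatment and calcein (10 mg/kg) 14 and 4 days pre-sacrifice. Histomorphometry covered the proximal tibial metaphysis 1-4 mm distal to the growth plate-metaphyseal junction. Groups were 6-8 rats, compared by ANOVA/LSD vs vehicle.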

Rattus norvegicus [21] = test: Bone Volume /Tissue Volume (%)measured using micro Computed Tomography(CT) after a dose of 1000 ug/kg in Vertebral Bone; assay type: functional; conditions: at 1000 µg/kg
Rattus norvegicus [22] = test: Derived trabecular no […]measured using micro Computed Tomography(CT) after a dose of 300 ug/kg in Vertebral Bone; assay type: functional, Trabecula; procedure, shortened: as §1

## CP(=O)(O)CCC/C=C\C[C@@H]1[C@@H](/C=C/[C@@H](O)COc2ccccc2)[C@H](O)C[C@@H]1O
Rattus norvegicus [1]
  Directly measured thickness: 127 µm
Rattus norvegicus [2]
  Marrow area: 0.74 mm
Rattus norvegicus [3]
  Derived trabecular thickness: 79.5 µm
Rattus norvegicus [4]
  Marrow area: 0.86 mm²
Rattus norvegicus [5]
  Periosteal mineralizing surface: 26.23%
Rattus norvegicus [6]
  Activity: 247.55%
Rattus norvegicus [7]
  Derived trabecular number: 4.59 mm-1
Rattus norvegicus [8]
  Connectivity density: 59.2 mm**-3
Rattus norvegicus [9]
  Derived trabecular number: 4.26 mm-1
Rattus norvegicus [10]
  Endosteal mineralizing surface: 22.28%
Rattus norvegicus [11]
  Marrow area: 0.87 mm²
Rattus norvegicus [12]
  Mineral apposition rate: 0.42 µm/day
[13]
  IC50: > 10 µM
[14]
  IC50: > 10 µM
Rattus norvegicus [15]
  Directly measured thickness: 127 µm
Rattus norvegicus [16]
  Activity: 28.37%
Rattus norvegicus [17]
  Activity: 22.04%
Rattus norvegicus [18]
  Connectivity density: 55.9 mm**-3
Rattus norvegicus [19]
  Endosteal eroded surface: 2.01%
Rattus norvegicus [20]
  Trabecular thickness: 44 µm
Rattus norvegicus [21]
  Activity: 36.98%
Rattus norvegicus [22]
  Derived trabecular number: 4.86 mm-1

Source: ChEMBL document CHEMBL1134785, “Synthesis and biological evaluation of prostaglandin-F alkylphosphinic acid derivatives as bone anabolic agents for the treatment of osteoporosis” (J Med Chem, 2001)
